Screening results deposited in PubChem BioAssay by The Scripps Research Institute Molecular Screening Center.
The list is not random: actives were taken first. Their share in the collection is about 3.3%.
PRMT1 inh: PRMT1 (human) inhibition, primary screen; inhibition, % at 2.79 µM; hit rate 1.3% among 370,000; Q99873; recombinant PRMT1, activity-based probe fluorescence polarization;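 active = inhibition above about 21% made by adding two undisclosed values, limit read from the data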
ABHD4 inh: ABHD4 (mouse) inhibition, primary FP screen; Q8VD66; purified mABHD4, FP-Rh probe fluorescence polarization; inhibition, % at 8.92 µM; hit rate 0.54% among 370,000; AID 720543;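 active = inhibition exceeding the mean over every tested compound plus 3 SD, cut at about 30% in these data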;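 note: 0% = plate median of compound wells and 100% = S159A mutant with DMSO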
Target sequence (Q8VD66 whole entry, looked up): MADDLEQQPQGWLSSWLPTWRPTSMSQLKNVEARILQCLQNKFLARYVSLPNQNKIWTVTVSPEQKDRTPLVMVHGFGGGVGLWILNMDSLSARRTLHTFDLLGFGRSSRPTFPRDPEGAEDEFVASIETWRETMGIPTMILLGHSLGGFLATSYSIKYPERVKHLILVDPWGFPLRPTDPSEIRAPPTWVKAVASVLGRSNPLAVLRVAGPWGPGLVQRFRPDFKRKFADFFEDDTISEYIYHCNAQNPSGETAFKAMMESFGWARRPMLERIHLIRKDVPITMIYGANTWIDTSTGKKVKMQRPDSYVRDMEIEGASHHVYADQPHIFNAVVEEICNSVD
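Assay system: mABHD4 protein; medium: HEPES pH 7.0, NaCl, Pluronic buffer; dosing: 8.92 µM, single dose; schedule: 45 min + 60 min at 25 °C; signal: FP readout, ex 525 nm / em 598 nm; read-out: normalized percent inhibition of probe labeling; repeats: single replicate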
rCAG binder: binds r(CAG) RNA repeats | AID 651821 | inhibition, % at 3 µM | r(CAG) RNA repeat, TO-PRO-1 dye displacement fluorescence | hit rate 1.3% among 370,000;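 active = inhibition above the plate cutoff, the mean of all test compounds on that plate plus 3 SD, cut at about 35% in these data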;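 note: 0% = DMSO alone and 100% = 100 µM mitoxantrone as full dye displacement; higher means more dye released from RNA so lower well fluorescence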
HTRA1 inhibitor: inhibitors of human serine peptidase HTRA1; recombinant HTRA1, FP-rhodamine activity-based probe, fluorescence polarization; inhibition, % at 5.96 µM; hit rate 0.5% among 340,000; AID 504803; in the data active = inhibition above about 36%;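 note: 0% = enzyme with DMSO and 100% = wells lacking enzyme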
SIAE inh: blocks human sialic acid acetylesterase; Q9HAT2; SIAE FP-Rh probe binding, fluorescence polarization; inhibition, % at 9.66 µM; hit rate 0.69% among 370,000; AID 1053197;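 active = inhibition above a cutoff: mean of compounds within the control limits plus 3 SD of those, cut at about 17% in these data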;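 note: 0% = plate median of compound wells and 100% = probe without SIAE protein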
rCAG bind conf: r(CAG) RNA repeat binding, confirmation. AID 652065. shares compounds with rCAG binder. TO-PRO-1 dye displacement fluorescence. inhibition, % at 3 µM. hit rate 70% among 4,300;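 active = inhibition above a per-plate cutoff, the mean inhibition of sample wells plus 3 SD, cut at about 35% in these data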;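 note: loss of TO-PRO-1 fluorescence as compound displaces dye from 1x1 AA loop RNA; 0% = DMSO only wells and 100% = 100 µM mitoxantrone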
DNA CAG counter: DNA CAG dye complex inhibition counter-screen; shares compounds with rCAG binder; d(CAG) DNA oligo TO-PRO-1 dye displacement, fluorescence; inhibition, % at 3 µM; hit rate 94% among 4,300;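 active = inhibition above its plate's cutoff, the mean test-well inhibition plus 3 SD, cut at about 4.8% in these data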;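 note: 0% = DNA dye mix with DMSO and 100% = 100 µM mitoxantrone; hits displace the dye from DNA and so lower well fluorescence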
PRMT1 confirm: confirmation of human PRMT1 inhibitors; shares compounds with PRMT1 inh; recombinant His-PRMT1, activity-based probe fluorescence polarization; inhibition, % at 2.79 µM; hit rate 42% among 3,300; AID 687036;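 active = mean inhibition across replicates above the hit cutoff derived for the earlier primary screen, cut at about 22% in these data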
ABHD4 confirm: ABHD4 (mouse) inhibition, FP confirmation. purified mABHD4, FP-Rh probe fluorescence polarization. hit rate 55% among 1,800. shares compounds with ABHD4 inh. inhibition, % at 8.92 µM;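 active = mean inhibition across replicates above the hit cutoff set in the primary screen, cut at about 30% in these data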;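 note: 0% = wild-type ABHD4 with DMSO and 100% = catalytically dead S159A mutant with DMSO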
SIAE confirm: human SIAE inhibition, confirmation | inhibition, % at 9.66 µM | SIAE FP-Rh activity-based probe, fluorescence polarization | shares compounds with SIAE inh | hit rate 13% among 2,300;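 active = mean inhibition of the replicates above the hit cutoff set in the primary screen, cut at about 17% in these data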;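 note: 0% = SIAE with DMSO and probe and 100% = probe without SIAE; inhibitors lower polarization as more probe stays unbound to SIAE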
The depositor's hits bear a star; . = no result shown.

SMILES | PRMT1 inh | ABHD4 inh | rCAG binder | HTRA1 inhibitor | SIAE inh | rCAG bind conf | DNA CAG counter | SIAE confirm | others
O=C(CCCN1C(=O)/C(=C\c2ccco2)SC1=S)Nc1ccc(O)cc1C(=O)O | 62* | 46* | 90* | 5 | 6 | 78* | 43* | . | PRMT1 confirm=37*;ABHD4 confirm=7
O=C(Nc1cc(Cl)ccc1F)C1CCCN1S(=O)(=O)c1cccc2cccnc12 (stereo not drawn) | -3 | -1 | 1 | . | 8 | . | . | .
Cc1nn(-c2cccc(Cl)c2)c2c1C(c1ccncc1)C(C#N)=C(N)O2 (stereo not drawn) | 5 | 48* | 36* | 31 | 20* | 27 | 5.2* | 8 | ABHD4 confirm=50*
COc1ccc(CN(CCN2CCOCC2)C(=O)c2ccccc2C)cc1OC | 0 | 4 | 1 | . | 0 | . | . | .
O=C1Nc2ccc(Br)cc2/C1=C/C(=O)c1ccc2c(c1)OCO2 | 4 | 7 | 44* | -27 | 19* | 26 | 14* | 2
Cc1ccccc1Cn1cc(CN2[C@H](C)COc3cc(Br)ccc3S2(=O)=O)nn1 | -3 | 2 | 2 | . | 2 | . | . | .
CCOC(=O)c1c(N2C(=O)Nc3ccccc3N2O)sc2c1CCCCC2 | 2 | 3 | 27 | 5 | -4 | . | . | .
COc1ccc(-c2[nH]c(-c3ccc(C)cc3)nc2SCC(=O)Nc2nccs2)cc1 | 7 | -4 | 18 | -12 | 3 | . | . | .
O=C(NN=Cc1cc(Br)c(O)c(Br)c1)c1ccccc1NS(=O)(=O)c1cccs1 | 2 | 34* | 40* | 9 | 19* | 35* | 10* | 9 | ABHD4 confirm=33*
CCc1ccc[n+](-c2[nH]c(=O)sc2/C=N/N=C(\N)[O-])c1 | -2 | 2 | -2 | 4 | 13 | . | . | .
COc1cccc(C2NC(CC(C)C)(C(=O)O)C3C(=O)N(Cc4ccccc4)C(=O)C23)c1O (stereo not drawn) | -1 | -3 | 0 | 1 | 6 | . | . | .
O=C(CCc1ccc(S(=O)(=O)N2CCOCC2)cc1)N/N=C/c1ccc(O)c(O)c1O | 33* | 22 | 40* | 10 | 28* | 46* | 16* | 15 | PRMT1 confirm=50*
COc1ccc(-n2cc(C(=O)O)c3ccccc3c2=O)cc1 | -3 | 4 | -2 | 0 | 7 | . | . | .
O=C(NNc1nc2c(F)cccc2s1)c1cc(=O)c2ccccc2o1 | 10 | 39* | 58* | 22 | 18* | 68* | 24* | -4 | ABHD4 confirm=30*
COc1cc(N=Nc2cccc(S(N)(=O)=O)c2)c2ccccc2c1N | -8 | -1 | 52* | 30 | 26* | 20 | 12* | -2
COc1cc(C(=O)Nc2scc(-c3ccc(C)cc3)c2C(=O)O)cc(OC)c1OC | -1 | -15 | 50* | -3 | 41* | 76* | 39* | 35*
O=C(C1CCCN1S(=O)(=O)c1ccc(Br)s1)N1CCN(c2ccccc2)CC1 (stereo not drawn) | 7 | 7 | 3 | . | -1 | . | . | .
COC(=O)CC1=NN(c2ccc(OC)cc2)C(=O)/C1=C\c1ccc(Cl)cc1 | 1 | 8 | 68* | 2 | 17* | 83* | 41* | -1
O=C1NN(c2cccc(Br)c2)C(=O)/C1=C\c1ccccc1 | 15 | 37* | 77* | -4 | 7 | 39* | 11* | . | ABHD4 confirm=4
Cc1cc(NC(=O)C(C)SCC(=O)Nc2ccc(Br)cc2Br)no1 (stereo not drawn) | -2 | 1 | 10 | -5 | 0 | . | . | .
Cc1c(O)nc(SCC(=O)Nc2ccc3c4c(cccc24)CC3)n(-c2ccccc2)c1=O | 29* | 10 | 39* | -4 | 3 | 25 | 9.2* | . | PRMT1 confirm=23*
